From publication PMC3428850 (Molecular cancer therapeutics, 2012)

How the values were obtained:
PI-3K = assay: PI-3K-dependent AKT phosphorylation; assay type: cell-based, human; settings: read-out: IC50 PI-3K-mediated AKT phosphorylation; MCF7 cells, IGF-1 stimulated
How it was run: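 MCF7 cells in RPMI 1640/10% FBS. Exposed to a concentration range of test compound for 1 h, then 50 ng/ml IGF-1 for 30 min. Western blot of AKT Ser473 relative to total AKT. Rise above unstimulated baseline in treated cells expressed as % of the rise in control cells. Mean of three independent experiments fitted to a sigmoidal dose-response curve for IC50.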

SW620 cells = assay: clonogenic survival assay; assay type: cell-based, human
LoVo cells = assay: clonogenic survival assay; assay type: cell-based, human
How it was run: (§1)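 Cells in RPMI 1640/10% FBS were exposed in 6-well plates for 16 h to etoposide or doxorubicin with or without test compound (1 μM), or to test compound alone. Cells then harvested and reseeded in drug-free medium. Colonies stained with crystal violet after 10-14 days and counted automatically. Fold enhancement = survival with cytotoxic alone / survival with cytotoxic + 1 μM test compound. Means ± SD, n = 3.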

MCF7 cells = assay: clonogenic survival assay; assay type: cell-based, human
How it was run: as §1

T47D cells = assay: clonogenic survival assay; assay type: cell-based, human
How it was run: as §1

MDA-MB-231 cells = assay: clonogenic survival assay; assay type: cell-based, human
How it was run: as §1

M059J cells = assay: clonogenic survival assay, DNA-PKcs-deficient cells; assay type: cell-based, human; settings: clonogenic survival
How it was run: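 Human glioblastoma M059J cells (DNA-PKcs-deficient) and M059-Fus-1 cells (chromosome 8 transfected; G-418 200 μg/ml) in DMEM/10% FBS. Etoposide or doxorubicin alone or with 1 μM test compound, or test compound alone, for 16 h. Reseeded drug-free. Crystal violet colony counts after 10-14 days. Fold enhancement as survival ratio. Means ± SD, n = 3.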

MCF7 xenografts = assay: anti-tumour efficacy study, MCF7 xenografts; assay type: in vivo; settings: MCF7 tumour-bearing mice
SW620 xenografts = assay: anti-tumour efficacy study, SW620 xenografts; assay type: in vivo, mice
How it was run: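 Female athymic CD1-nu/nu mice with s.c. SW620, n = 5/group, treated once tumours were palpable (~5 × 5 mm, day 8-10). Controls: saline i.p. daily. Test compound 10 mg/kg i.p. for 5 days. Etoposide phosphate 11.35 mg/kg i.p. (10 mg/kg etoposide) daily × 5. Combination: test compound i.p. once or twice daily × 5, first dose just before etoposide. Caliper volume a²×b/2; median RTV (day 0 = 1); time to RTV4.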

V3 cells = assay: clonogenic survival assay, DNA-PKcs-deficient cells; assay type: cell-based, Chinese hamster; settings: clonogenic survival
How it was run: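 Chinese hamster ovary V3 cells (DNA-PKcs-deficient) and V3-YAC cells (human DNA-PKcs on YAC; kept under G-418 500 μg/ml) in RPMI 1640/10% FBS. Etoposide alone or with 1 μM test compound, or test compound alone, for 16 h. Reseeded drug-free. Crystal violet colony counts after 10-14 days. Fold enhancement as survival ratio. Means ± SD of 3 independent experiments.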

[1] = 100 nM doxorubicin with or without 1 μM KU-0060648, 16 hr
[2] = 1 μM etoposide with or without 1 μM KU-0060648, 16 hr

O=c1cc(N2CCOCC2)oc2c(-c3cccc4c3sc3ccccc34)cccc12 [NU7441, reference compound]
IC50 (PI-3K): 3.9 ± 3.5 µM

COc1cccc2c1C(=O)c1c(O)c3c(c(O)c1C2=O)C[C@@](O)(C(=O)CO)C[C@@H]3O[C@H]1C[C@H](N)[C@H](O)[C@H](C)O1 [doxorubicin, reference compound]
survival (clonogenic) (SW620 cells; SW620, 100 nM doxorubicin with or without 1 μM KU-0060648, 16 hr): 0.06±0.06
survival (clonogenic) (LoVo cells; [1]): 1.4±0.9
survival (clonogenic) (MCF7 cells; MCF7, 100 nM doxorubicin with or without 1 μM KU-0060648, 16 hr): 42.3±13
survival (clonogenic) (T47D cells; [1]): 9.0±3.2
survival (clonogenic) (MDA-MB-231 cells; MDA-MB-231, 100 nM doxorubicin with or without 1 μM KU-0060648, 16 hr): 1.8±0.6
fold more sensitive, DNA-PKcs-deficient M059J versus M059-Fus-1 cells (M059J cells): approximately 23 fold

COc1cc([C@@H]2c3cc4c(cc3[C@@H](O[C@@H]3O[C@@H]5CO[C@@H](C)O[C@H]5[C@H](O)[C@H]3O)[C@H]3COC(=O)[C@H]23)OCO4)cc(OC)c1OP(=O)(O)O [etoposide phosphate, reference compound]
maximum body weight loss (MCF7 xenografts): 3%
maximum body weight loss (SW620 xenografts; SW620 tumour-bearing mice): no body weight loss
time to RTV4 (median) (SW620 xenografts; SW620 xenografts, single agent or combination with once daily KU-0060648): 6.5 days

COc1cc([C@@H]2c3cc4c(cc3[C@@H](O[C@@H]3O[C@@H]5CO[C@@H](C)O[C@H]5[C@H](O)[C@H]3O)[C@H]3COC(=O)[C@H]23)OCO4)cc(OC)c1O [etoposide, reference compound]
survival (clonogenic) (SW620 cells; SW620, 1 μM etoposide with or without 1 μM KU-0060648, 16 hr): 4.7±2.0
survival (clonogenic) (LoVo cells; [2]): 3.5±0.5
survival (clonogenic) (MCF7 cells; MCF7, 1 μM etoposide with or without 1 μM KU-0060648, 16 hr): 23±9
survival (clonogenic) (T47D cells; [2]): 24±4
survival (clonogenic) (MDA-MB-231 cells; MDA-MB-231, 1 μM etoposide with or without 1 μM KU-0060648, 16 hr): 16±10
fold more sensitive, DNA-PKcs-deficient V3 versus V3-YAC cells (V3 cells): approximately 3 fold
fold more sensitive, DNA-PKcs-deficient M059J versus M059-Fus-1 cells (M059J cells): approximately 2.5 fold
